Measured values published in ChEMBL document CHEMBL4480411, “Discovery of Second Generation RORγ Inhibitors Composed of an Azole Scaffold” (J Med Chem, 2019).

Columns and labels:
[1] = Apparent permeability in human Caco2 cells; assay type: ADME, cell-based; conditions: Caco-2
[2] = Stability in human liver microsomes assessed as compound remaining after 60 mins; assay type: ADME, Microsome; conditions: read-out: Stability
In short: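 Human liver microsomes incubated with compound for 60 minutes; value reported as % of compound remaining.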

[3] = Lipophilicity, log D of the compound; assay type: physicochemical; conditions: octanol/water
[4] = molecular target: T1, Nuclear receptor ROR-gamma (Homo sapiens, UniProt P51449); assay: Inhibition of human GAL4-fused RORgamma LBD transcriptional activity expressed in CHOK1 cells after 2 days by luciferase reporter gene assay; assay type: cell-based
T1 sequence (P51449 whole entry): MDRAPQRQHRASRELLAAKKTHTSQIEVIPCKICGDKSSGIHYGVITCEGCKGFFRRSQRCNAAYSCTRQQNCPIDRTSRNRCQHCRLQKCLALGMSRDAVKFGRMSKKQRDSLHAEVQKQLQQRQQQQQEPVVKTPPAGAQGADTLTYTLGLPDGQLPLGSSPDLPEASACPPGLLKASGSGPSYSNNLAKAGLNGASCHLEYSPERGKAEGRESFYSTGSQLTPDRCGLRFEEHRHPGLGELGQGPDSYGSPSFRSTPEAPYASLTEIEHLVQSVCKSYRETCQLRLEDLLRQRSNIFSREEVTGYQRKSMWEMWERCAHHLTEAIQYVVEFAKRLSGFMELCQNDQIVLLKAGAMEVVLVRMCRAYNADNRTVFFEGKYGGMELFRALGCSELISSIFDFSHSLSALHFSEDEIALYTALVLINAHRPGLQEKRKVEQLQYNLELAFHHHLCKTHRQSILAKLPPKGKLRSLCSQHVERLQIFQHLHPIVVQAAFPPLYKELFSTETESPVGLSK

| SMILES | Papp [1] [×10⁻⁶ cm/s] | remaining at 1 h [2] [%] | logD [3] | EC50 [4] [nM] |
| --- | --- | --- | --- | --- |
| Cc1ccc(NC(=O)CC(CCC(=O)N(C)C)c2nnc(CCCC(C)C)n2C2CC2)c(C)c1 (racemic) | 7 | 45 | 3.8 | 2700 |
| Cc1ccc(NC(=O)CC(CCC(=O)O)c2nnc(CCCC(C)C)n2C2CC2)c(C)c1 (racemic) | 0.2 | 91 | 2.9 | > 20000 |
| Cc1ccc(NC(=O)C[C@H](CCC(=O)[O-])c2noc(-c3ncc(CC(C)C)s3)c2C2CC2)c(Cl)c1.[Na+] | 28 | 82 | 4 | 120 |
| Cc1ccc(NC(=O)C[C@H](CCC(=O)[O-])c2noc(-c3nnc(CC(C)C)s3)c2C2CC2)c(Cl)c1.[Na+] | 10 | 78 | 3.4 | 56 |
| Cc1ccc(NC(=O)C[C@H](CCC(=O)[O-])c2noc(-c3noc(CC(C)C)n3)c2C2CC2)c(Cl)c1.[Na+] | 25 | 90 | 3.6 | 62 |
| Cc1ccc(NC(=O)C[C@H](CCC(=O)O)c2noc(-c3ccc(CC(C)C)cc3)c2C2CC2)c(Cl)c1 | 16 | 80 | 4.8 | 44 |
| Cc1ccc(NC(=O)CC(CCO)c2nnc(CCCC(C)C)n2C2CC2)c(C)c1 (racemic) | 11 | 21 | 3.5 | 440 |
| Cc1ccc(NC(=O)CC(CCN)c2nnc(CCCC(C)C)n2C2CC2)c(C)c1 (racemic) | 0.2 | 88 | 3.1 | > 20000 |
| Cc1ccc(NC(=O)C[C@H](CCC(=O)[O-])c2noc(-c3ncc(CC(C)C)o3)c2C2CC2)c(Cl)c1.[Na+] | 32 | 75 | 3.7 | 660 |
| Cc1ccc(NC(=O)C[C@H](CCC(=O)[O-])c2noc(-c3csc(CC(C)C)n3)c2C2CC2)c(Cl)c1.[Na+] | 34 | 82 | 3.8 | 3800 |
| CC(=O)N1C[C@H](C(=O)Nc2ccc(C)cc2C)[C@@H](c2nnc([C@H]3C[C@@H](CC(C)C)C3)n2C2CC2)C1 | 20 | 61 | 4.3 |  |
| CC(=O)NCCC(CC(=O)Nc1ccc(C)cc1C)c1nnc(CCCC(C)C)n1C1CC1 (racemic) | 1.3 | 39 | 3.5 | 11000 |
| Cc1ccc(NC(=O)CCc2nnc(CCCC(C)C)n2C2CC2)c(C)c1 | 36 | 27 | 3.9 |  |
| Cc1ccc(NC(=O)CC(CCC(N)=O)c2nnc(CCCC(C)C)n2C2CC2)c(C)c1 (racemic) | 0.8 | 44 | 3.4 | 16000 |
| CNC(=O)CCC(CC(=O)Nc1ccc(C)cc1C)c1nnc(CCCC(C)C)n1C1CC1 (racemic) | 1.5 | 65 | 3.5 | 6400 |
| CCN(c1ccc(C(O)(C(F)(F)F)C(F)(F)F)cc1)S(=O)(=O)c1ccc([N+](=O)[O-])cc1 |  |  |  | 190 |
| Cc1ccc(NC(=O)CC(CCN(C)C)c2nnc(CCCC(C)C)n2C2CC2)c(C)c1 (racemic) | 0.8 | 85 | 3.3 | 19000 |

Now from value to compound:

| Papp [1] [×10⁻⁶ cm/s] | remaining at 1 h [2] [%] | logD [3] | EC50 [4] [nM] | SMILES |
| --- | --- | --- | --- | --- |
|  | 74 | 4 | 7 | Cc1ccc(NC(=O)C[C@H](CCC(=O)O)c2noc(-c3cc(C(F)(F)C(C)C)on3)c2C2CC2)c(Cl)c1 |
|  | 107 | 4.2 | 7 | CC(C)(C)C(F)(F)c1cc(-c2onc([C@@H](CCC(=O)O)CC(=O)Nc3ccc(Cl)cc3F)c2C2CC2)no1 |
| 34 | 54 | 3.8 | 17 | Cc1ccc(NC(=O)C[C@H](CCC(=O)[O-])c2noc(-c3cnc(CC(C)C)s3)c2C2CC2)c(Cl)c1.[Na+] |
|  | 79 | 4.3 | 8 | Cc1ccc(NC(=O)C[C@H](CCC(=O)O)c2noc(-c3cc(CCC(C)C)on3)c2C2CC2)c(Cl)c1 |
|  | 78 | 4.4 | 8 | Cc1ccc(NC(=O)C[C@H](CCC(=O)O)c2noc(-c3cc(C(F)(F)CC(C)C)on3)c2C2CC2)c(Cl)c1 |
| 36 | 74 | 3.9 | 14 | Cc1ccc(NC(=O)C[C@H](CCC(=O)[O-])c2noc(-c3cc(CC(C)C)on3)c2C2CC2)c(Cl)c1.[Na+] |
|  | 84 | 4.2 | 7 | Cc1ccc(NC(=O)C[C@H](CCC(=O)O)c2noc(-c3cc(CC(C)(C)C)on3)c2C2CC2)c(Cl)c1 |
|  | 77 | 4.3 | 6 | Cc1ccc(NC(=O)C[C@H](CCC(=O)O)c2noc(-c3cc(C(F)(F)C(C)(C)C)on3)c2C2CC2)c(Cl)c1 |
|  | 90 | 4 | 6 | CC(C)(C)C(F)(F)c1cc(-c2onc([C@@H](CCC(=O)O)CC(=O)Nc3ccc(F)cc3Cl)c2C2CC2)no1 |
| 28 | 54 | 3.8 | 12 | Cc1ccc(NC(=O)C[C@H](CCC(=O)[O-])c2noc(-c3cc(CC(C)C)no3)c2C2CC2)c(Cl)c1.[Na+] |
